Experimental findings from ChEMBL document CHEMBL3286193, “Discovery of a series of 2,5-diaminopyrimidine covalent irreversible inhibitors of Bruton's tyrosine kinase with in vivo antitumor activity” (J Med Chem, 2014) are described below.

In one series the test system is Mus musculus. Description: Toxicity in CB17 SCID mouse xenografted with human DOHH2 cells assessed as body weight fluctuations at 10 mg/kg, iv qd administered for 14 days measured over 14 days of compound treatment. The settings on record: in vivo, 336 h. Details: dose 10 mg/kg, route intravenous. The class given is organism-based, DOHH-2. In outline: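 Female CB17/SCID mice carried subcutaneous DoHH2 xenografts (5 × 10⁶ cells injected), randomised at ~167 mm³ mean tumour volume into four groups (n = 6/group). Compound was given intravenously via the tail vein once daily for 14 consecutive days. Body weights were tracked over time throughout the study.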
(A xenograft is tissue or cells of one species grown in another, often human tumour cells in immunodeficient mice.)

Series [1] deals with Tyrosine-protein kinase JAK2 (Homo sapiens) (UniProt O60674). Description: Inhibition of JAK2 (unknown origin) at 0.5 uM by [33P]-ATP filter binding assay. In outline: (§1)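 Kinase panel of 18 enzymes; inhibition tested at 0.5 μM. Values are means of duplicates.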
For a further series, the species on record is Homo sapiens. Briefly: Inhibition of VEGFR (unknown origin) at 0.5 uM by [33P]-ATP filter binding assay. In outline:
as §1

The nature of series [2]: Antitumor activity against human DOHH2 cells xenografted in CB17 SCID mouse assessed as tumor growth inhibition at 20 mg/kg, iv qd administered for 14 days measured over 14 days of compound treatment relative to vehicle-treated control. Particulars: DOHH-2, iv, 336 h, read-out: TGI.
Series [3] concerns the target Receptor tyrosine-protein kinase erbB-4 (Homo sapiens, UniProt Q15303). Briefly: Inhibition of HER4 (unknown origin) at 0.5 uM by [33P]-ATP filter binding assay. In a few lines: as §1
For series [4], the target named is Tyrosine-protein kinase JAK3 (Homo sapiens, UniProt P52333). Description: Inhibition of Jak3 (unknown origin) after 1 hr by HTRF assay. In outline:
(§2)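 Recombinant kinases tested by HTRF KinEase protocol. Enzyme preincubated with inhibitor for a fixed 10 min. IC50 values are means of duplicates.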
In general terms: TR-FRET usually uses a lanthanide donor and a delayed reading to cut background.

The nature of series [5]: Binding affinity to glutathione in PBS buffer assessed as glutathione-compound adduct formation at 100 uM at pH 7.4 at 37 degC after 2 hrs. In a few lines: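 Compound (100 μM) incubated with 5 mM glutathione in PBS, pH 7.4, at 37 °C. Checked for GSH−compound adducts after 2 h.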
In another series the test system is DOHH-2. Description: Antitumor activity against human DOHH2 cells xenografted in iv dosed CB17 SCID mouse assessed as tumor growth inhibition administered as qd for 14 days measured over 14 days of compound treatment. The format is functional, organism-based.
In series [6] the target is Tyrosine-protein kinase TXK (Homo sapiens, UniProt P42681). Description: Inhibition of Rlk (unknown origin) after 1 hr by HTRF assay. In outline: as §2
In series [7] the target is Tyrosine-protein kinase Blk (Homo sapiens, UniProt P51451). Briefly: Inhibition of Blk (unknown origin) after 1 hr by HTRF assay. In a few lines:
as §2

Series [8] can be described thus: Plasma concentration in CB17 SCID mouse xenografted with human DOHH2 cells at 20 mg/kg, iv qd administered for 14 days measured at 24 hrs post last dose. The class given is ADME, organism-based, DOHH-2. Also on record: dose 20 mg/kg, route intravenous. In a few lines: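 Same DoHH2 xenograft study in female CB17/SCID mice, tail-vein dosing once daily for 14 days. Plasma compound concentrations determined at 2 and 24 h after the last administration.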

Series [9] is described as follows: Solubility of the compound in FaSSIF. The class given is ADME.
Series [10] can be described thus: Volume of distribution at steady state in ICR mouse at 1 mg/kg, iv by LC-MS analysis. The class given is ADME, organism-based. Details: dose 1 mg/kg, route intravenous. The settings on record: in vivo, read-out: Vdss. In a few lines: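 ICR mice (n = 3) given a single intravenous injection at 1 mg/kg. Blood sampled at various time points and analyzed by LC−MS to derive t1/2, CL and Vss.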

Series [11] in a line: Antitumor activity against human DOHH2 cells xenografted in CB17 SCID mouse assessed as tumor growth inhibition at 10 mg/kg, iv qd administered for 14 days measured over 14 days of compound treatment relative to vehicle-treated control. Particulars: DOHH-2, iv, 336 h, read-out: TGI.
The test system of the next series is JVM-3. Description: Cytotoxicity against human JVM-3 cells assessed as growth inhibition at 1 to 10 uM after 72 hrs by CellTiter-Glo luminescent cell viability assay. The format is functional, cell-based. (ATP-based viability assays read luminescence as a measure of living cells.)
The target in series [12] is Cytoplasmic tyrosine-protein kinase BMX (Homo sapiens, UniProt P51813). Briefly: Inhibition of Bmx (unknown origin) after 1 hr by HTRF assay. In outline:
as §2

Series [13] deals with Receptor tyrosine-protein kinase erbB-2 (Homo sapiens, UniProt P04626). Description: Inhibition of HER2 (unknown origin) after 1 hr by HTRF assay. In a few lines:
as §2

Series [14] deals with Tyrosine-protein kinase Tec (Homo sapiens, UniProt P42680). Description: Inhibition of Tec (unknown origin) after 1 hr by HTRF assay. In a few lines: as §2
For series [15], the target named is Tyrosine-protein kinase BTK (Homo sapiens, UniProt Q06187). Description: Binding affinity to Btk kinase domain (387 to 659) (unknown origin) assessed as compound-protein covalent adduct formation at 1:3 protein to compound molar ratio at 4 degC after 1 hr by LC-MS analysis. In a few lines:
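Btk kinase domain (residues 387−659, MW 32136) incubated with 3 equiv of compound at 4 °C for 1 h. Mass spectrometry of the intact protein checked for mass peak shift consistent with 1-to-1 protein−compound adducts.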

Values after ≈ are worked out from the molar mass of the structure shown. Active and inactive are the calls of the source. No cut-off for these calls is given here.

A word on the IC50: it is the concentration that inhibits the measured activity by half. Low readings indicate higher potency, high ones lower potency. Broadly, the solubility is the dissolved amount per volume that the medium holds.

Chain of Tyrosine-protein kinase Blk (P51451 whole entry): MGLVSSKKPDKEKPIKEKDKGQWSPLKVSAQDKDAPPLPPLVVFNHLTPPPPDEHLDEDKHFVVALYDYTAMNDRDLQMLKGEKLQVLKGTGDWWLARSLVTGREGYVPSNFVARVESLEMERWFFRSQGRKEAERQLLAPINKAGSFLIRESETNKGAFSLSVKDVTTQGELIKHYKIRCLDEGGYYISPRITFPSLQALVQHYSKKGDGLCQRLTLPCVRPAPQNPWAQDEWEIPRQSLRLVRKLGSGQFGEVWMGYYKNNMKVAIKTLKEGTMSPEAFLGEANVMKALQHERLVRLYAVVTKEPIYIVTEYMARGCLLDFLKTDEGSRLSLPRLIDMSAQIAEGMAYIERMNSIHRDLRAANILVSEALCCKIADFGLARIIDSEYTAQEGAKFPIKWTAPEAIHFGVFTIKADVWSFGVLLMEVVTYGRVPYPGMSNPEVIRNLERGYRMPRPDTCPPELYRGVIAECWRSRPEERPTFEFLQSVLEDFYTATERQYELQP
Chain of Tyrosine-protein kinase JAK3 (P52333 whole entry): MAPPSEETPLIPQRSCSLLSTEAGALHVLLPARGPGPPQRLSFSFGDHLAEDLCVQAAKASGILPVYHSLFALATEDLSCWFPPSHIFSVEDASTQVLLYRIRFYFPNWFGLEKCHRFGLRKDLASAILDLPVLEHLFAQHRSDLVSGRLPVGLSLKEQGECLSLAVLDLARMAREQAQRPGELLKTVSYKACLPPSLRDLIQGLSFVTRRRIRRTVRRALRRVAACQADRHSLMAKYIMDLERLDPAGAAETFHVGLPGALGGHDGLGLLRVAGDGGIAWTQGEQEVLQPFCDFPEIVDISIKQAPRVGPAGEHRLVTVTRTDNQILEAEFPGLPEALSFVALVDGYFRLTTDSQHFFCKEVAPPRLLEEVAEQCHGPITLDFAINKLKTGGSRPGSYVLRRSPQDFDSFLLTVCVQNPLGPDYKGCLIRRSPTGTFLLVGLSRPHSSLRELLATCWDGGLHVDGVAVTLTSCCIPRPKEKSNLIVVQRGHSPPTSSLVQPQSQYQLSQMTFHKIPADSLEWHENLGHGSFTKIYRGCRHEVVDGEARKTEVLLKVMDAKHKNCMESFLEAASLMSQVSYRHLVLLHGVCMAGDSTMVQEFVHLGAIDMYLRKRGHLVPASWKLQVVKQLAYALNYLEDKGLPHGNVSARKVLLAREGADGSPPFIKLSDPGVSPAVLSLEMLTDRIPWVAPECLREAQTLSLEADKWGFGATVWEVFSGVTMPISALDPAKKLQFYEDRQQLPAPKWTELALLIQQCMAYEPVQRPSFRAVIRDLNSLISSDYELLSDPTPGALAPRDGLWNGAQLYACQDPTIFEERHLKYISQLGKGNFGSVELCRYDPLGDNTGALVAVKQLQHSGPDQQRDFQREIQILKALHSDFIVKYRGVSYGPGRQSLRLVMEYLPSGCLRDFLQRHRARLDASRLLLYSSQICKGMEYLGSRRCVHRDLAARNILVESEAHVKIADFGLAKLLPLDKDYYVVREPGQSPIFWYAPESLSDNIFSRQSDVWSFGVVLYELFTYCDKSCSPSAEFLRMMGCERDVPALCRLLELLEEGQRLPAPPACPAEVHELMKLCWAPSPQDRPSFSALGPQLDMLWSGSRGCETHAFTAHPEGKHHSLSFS
Chain of Tyrosine-protein kinase Tec (P42680 whole entry, the tested form may be a part): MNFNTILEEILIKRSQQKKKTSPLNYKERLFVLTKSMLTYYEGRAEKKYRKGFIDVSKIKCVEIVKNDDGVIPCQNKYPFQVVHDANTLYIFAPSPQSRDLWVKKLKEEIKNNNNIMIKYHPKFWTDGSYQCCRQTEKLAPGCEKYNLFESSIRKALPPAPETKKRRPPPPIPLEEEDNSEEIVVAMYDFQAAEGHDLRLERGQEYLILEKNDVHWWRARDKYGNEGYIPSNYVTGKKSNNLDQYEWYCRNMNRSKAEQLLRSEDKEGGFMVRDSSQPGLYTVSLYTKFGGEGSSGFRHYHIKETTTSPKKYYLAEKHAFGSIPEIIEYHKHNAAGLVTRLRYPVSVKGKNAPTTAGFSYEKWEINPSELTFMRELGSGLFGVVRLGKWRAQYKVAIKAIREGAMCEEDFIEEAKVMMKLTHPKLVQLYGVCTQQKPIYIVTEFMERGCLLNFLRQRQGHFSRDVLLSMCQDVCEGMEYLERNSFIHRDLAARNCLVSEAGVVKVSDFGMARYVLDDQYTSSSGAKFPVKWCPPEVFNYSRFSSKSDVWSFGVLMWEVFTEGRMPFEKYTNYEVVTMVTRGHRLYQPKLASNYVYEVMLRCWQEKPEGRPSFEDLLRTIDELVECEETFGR
Chain of Tyrosine-protein kinase BTK (Q06187 whole entry, the tested form may be a part): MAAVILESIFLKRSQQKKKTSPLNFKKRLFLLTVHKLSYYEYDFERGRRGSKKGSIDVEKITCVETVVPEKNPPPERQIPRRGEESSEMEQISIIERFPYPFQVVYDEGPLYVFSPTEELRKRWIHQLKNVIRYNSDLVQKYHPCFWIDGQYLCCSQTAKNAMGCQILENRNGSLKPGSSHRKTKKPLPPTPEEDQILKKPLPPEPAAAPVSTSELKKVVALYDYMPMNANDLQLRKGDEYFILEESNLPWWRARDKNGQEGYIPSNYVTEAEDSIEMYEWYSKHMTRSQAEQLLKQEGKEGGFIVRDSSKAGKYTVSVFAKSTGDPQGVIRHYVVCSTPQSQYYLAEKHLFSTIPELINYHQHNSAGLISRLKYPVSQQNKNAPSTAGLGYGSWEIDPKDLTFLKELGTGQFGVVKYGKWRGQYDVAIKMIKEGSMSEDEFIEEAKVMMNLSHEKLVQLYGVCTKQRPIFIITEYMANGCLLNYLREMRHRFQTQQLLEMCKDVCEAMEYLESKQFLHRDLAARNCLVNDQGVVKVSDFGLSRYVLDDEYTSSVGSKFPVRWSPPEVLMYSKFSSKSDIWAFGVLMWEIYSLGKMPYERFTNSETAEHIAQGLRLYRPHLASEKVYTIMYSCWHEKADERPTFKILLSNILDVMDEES
Chain of Tyrosine-protein kinase TXK (P42681 whole entry): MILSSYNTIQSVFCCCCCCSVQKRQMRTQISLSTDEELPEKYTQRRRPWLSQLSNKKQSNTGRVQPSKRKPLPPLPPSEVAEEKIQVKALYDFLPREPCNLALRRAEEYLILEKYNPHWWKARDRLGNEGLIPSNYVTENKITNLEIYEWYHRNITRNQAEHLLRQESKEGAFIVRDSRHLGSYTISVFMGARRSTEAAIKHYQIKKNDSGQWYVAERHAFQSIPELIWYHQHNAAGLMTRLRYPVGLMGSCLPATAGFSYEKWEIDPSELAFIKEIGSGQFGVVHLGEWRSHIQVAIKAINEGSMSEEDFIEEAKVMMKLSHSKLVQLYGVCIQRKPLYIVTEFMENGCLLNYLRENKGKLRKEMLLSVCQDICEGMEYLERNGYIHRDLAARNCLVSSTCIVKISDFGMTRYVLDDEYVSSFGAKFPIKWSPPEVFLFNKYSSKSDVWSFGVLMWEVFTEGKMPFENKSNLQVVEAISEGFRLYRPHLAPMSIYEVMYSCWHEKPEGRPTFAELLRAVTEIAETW
Chain of Receptor tyrosine-protein kinase erbB-2 (P04626 whole entry): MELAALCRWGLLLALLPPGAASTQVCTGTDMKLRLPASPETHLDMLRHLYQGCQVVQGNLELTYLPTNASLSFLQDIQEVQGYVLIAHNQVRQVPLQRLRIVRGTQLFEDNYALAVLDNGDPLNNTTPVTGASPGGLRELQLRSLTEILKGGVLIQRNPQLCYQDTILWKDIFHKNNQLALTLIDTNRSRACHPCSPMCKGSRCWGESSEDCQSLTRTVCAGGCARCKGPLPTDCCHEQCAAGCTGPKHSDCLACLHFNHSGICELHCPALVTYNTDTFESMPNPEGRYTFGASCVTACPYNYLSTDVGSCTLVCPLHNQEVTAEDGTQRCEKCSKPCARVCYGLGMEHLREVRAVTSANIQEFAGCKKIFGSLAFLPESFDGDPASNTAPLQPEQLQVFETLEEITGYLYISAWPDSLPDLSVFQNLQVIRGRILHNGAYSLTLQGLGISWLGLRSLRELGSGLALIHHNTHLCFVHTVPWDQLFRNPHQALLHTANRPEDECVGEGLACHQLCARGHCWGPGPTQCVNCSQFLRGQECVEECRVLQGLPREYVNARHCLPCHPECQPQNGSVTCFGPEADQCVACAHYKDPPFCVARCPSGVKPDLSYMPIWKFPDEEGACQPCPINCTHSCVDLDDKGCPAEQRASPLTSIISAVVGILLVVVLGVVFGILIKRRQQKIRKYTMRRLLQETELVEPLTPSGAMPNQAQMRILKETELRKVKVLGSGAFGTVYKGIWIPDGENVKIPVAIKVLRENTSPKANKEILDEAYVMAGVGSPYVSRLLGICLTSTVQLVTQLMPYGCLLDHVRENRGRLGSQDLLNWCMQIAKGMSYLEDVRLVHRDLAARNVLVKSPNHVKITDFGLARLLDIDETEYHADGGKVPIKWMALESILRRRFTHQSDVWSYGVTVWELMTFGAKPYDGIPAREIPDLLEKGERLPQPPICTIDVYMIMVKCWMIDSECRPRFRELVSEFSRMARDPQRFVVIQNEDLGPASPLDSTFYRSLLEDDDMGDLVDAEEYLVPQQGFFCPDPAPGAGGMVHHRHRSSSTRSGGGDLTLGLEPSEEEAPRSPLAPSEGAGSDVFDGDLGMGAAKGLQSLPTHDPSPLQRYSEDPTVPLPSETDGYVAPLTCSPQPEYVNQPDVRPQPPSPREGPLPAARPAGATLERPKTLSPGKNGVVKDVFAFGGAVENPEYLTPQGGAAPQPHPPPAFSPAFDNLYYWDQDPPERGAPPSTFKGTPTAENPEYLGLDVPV

`C=CC(=O)Nc1cccc(Nc2ncc(NC(=O)c3cc(NC(=O)c4cccc(C(F)(F)F)c4)ccc3C)cn2)c1`: the Activity result in the series with Mus musculus is on record as “Non-toxic”. Besides, the inhibition result (in series [1]; in the series filed under Homo sapiens; in series [3]) was “Active” in each case. The inhibition in vivo at 20 mg/kg in series [2] was 66%. The IC50 turned out to be 2680 nM in series [4]; 1.9 nM in series [6]; 2.7 nM in [7]; 1.9 nM in series [12]; 19 nM in series [13]; 8.2 nM in [14]. Moreover, the outcome in series [5] was inactive. Moreover, the “growth inhibition (GI)” value with DOHH-2 is “Dose-dependent effect”. The same compound displayed a concentration at 24 h in series [8] of 13 ng/mL. This compound also gave a solubility in series [9] of 7.02 µM (≈ 3.93 µg/mL). For the same compound, the Vd in series [10] is 0.2 L/kg. The inhibition in vivo at 10 mg/kg in series [11] is 60%. The “growth inhibition (GI)” value in the series with JVM-3 is “Active”. Also, in series [15], the outcome was Active.
